# PRMT1 FP inh: PRMT1 (human) inhibition, primary screen. Q99873. recombinant PRMT1, activity-based probe fluorescence polarization. inhibition, % at 2.79 µM. hit rate 1.3% among 370,000;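 active means inhibition above about 21% made by adding two undisclosed values, limit read from the data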
# A3A deaminase: blocks human APOBEC3A ssDNA deamination; inhibition, % at 20 µM; hit rate 0.41% among 330,000; recombinant A3A, FAM/TAMRA ssDNA deamination fluorescence; P31941; AID 493011;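 active means at least 40% inhibition at 20 µM here, with at most 30% in a related deaminase screen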
# core dimer inh: HCV core protein dimerization inhibition. inhibition, % at 5 µM. hit rate 0.33% among 300,000. TR-FRET GST/Flag-core106 dimerization, 1536-well;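 active means inhibition above the mean of all tested compounds plus 3 SD, set per screening campaign, cut at about 45% in these data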
#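 Assay system: Tagged HCV core106 pair (GST and Flag) | Buffer or medium: KF-containing HEPES buffer, pH 7.45, DTT, CHAPS, BSA | Also added: Eu donor and XL665 acceptor anti-tag antibodies | Dosing: One concentration, 5 µM, in 0.5% DMSO | Timing: 4 h at 22.5 °C | Technique: TR-FRET 671 and 617 nm emission | Repeats: Singlicate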
# HCV NS3 hel inh: inhibitors of Hepatitis C virus NS3 helicase; NS3 helicase DNA unwinding, Cy5 molecular beacon fluorescence; inhibition, % at 10.9 µM; hit rate 0.56% among 290,000;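 active means inhibition above the mean of all tested compounds plus 3 SD, set per campaign, cut at about 35% in these data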
#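 Material: hepatitis C virus NS3 helicase domain fragment enzyme; measured by: Cy5 fluorescence, 0 and 60 min reads; control set: DMSO and thioflavine S; incubation: 60 min unwinding reaction at 25 °C after ATP addition; read-out basis: % inhibition from 60/0 min fluorescence ratio, DMSO 0%, thioflavine S 100%; repeats: singlicate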
# ABHD5-PLIN5 inh: ABHD5-PLIN5 protein interaction inhibition. AID 602281. inhibition, % at 4 µM. Q00G26+Q8WTS1. Split G. princeps luciferase complementation, luminescence, 4 h. hit rate 0.78% among 360,000;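 active means inhibition above the mean inhibition across every tested compound plus 3 SD, cut at about 22% in these data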
# Target sequence (Q00G26 whole entry, looked up): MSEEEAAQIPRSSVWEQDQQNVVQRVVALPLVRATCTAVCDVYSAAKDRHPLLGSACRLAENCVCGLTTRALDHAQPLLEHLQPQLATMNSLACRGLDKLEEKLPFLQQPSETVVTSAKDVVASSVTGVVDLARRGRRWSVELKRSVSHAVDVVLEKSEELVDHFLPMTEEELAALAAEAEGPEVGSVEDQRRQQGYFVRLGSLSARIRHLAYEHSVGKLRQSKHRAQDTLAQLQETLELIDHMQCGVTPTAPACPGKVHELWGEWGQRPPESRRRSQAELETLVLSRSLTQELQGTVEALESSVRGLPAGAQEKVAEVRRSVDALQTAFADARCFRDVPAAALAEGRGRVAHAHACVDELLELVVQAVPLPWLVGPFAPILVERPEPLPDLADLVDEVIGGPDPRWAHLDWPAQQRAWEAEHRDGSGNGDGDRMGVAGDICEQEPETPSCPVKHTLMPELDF
# Target sequence (Q8WTS1 whole entry, looked up): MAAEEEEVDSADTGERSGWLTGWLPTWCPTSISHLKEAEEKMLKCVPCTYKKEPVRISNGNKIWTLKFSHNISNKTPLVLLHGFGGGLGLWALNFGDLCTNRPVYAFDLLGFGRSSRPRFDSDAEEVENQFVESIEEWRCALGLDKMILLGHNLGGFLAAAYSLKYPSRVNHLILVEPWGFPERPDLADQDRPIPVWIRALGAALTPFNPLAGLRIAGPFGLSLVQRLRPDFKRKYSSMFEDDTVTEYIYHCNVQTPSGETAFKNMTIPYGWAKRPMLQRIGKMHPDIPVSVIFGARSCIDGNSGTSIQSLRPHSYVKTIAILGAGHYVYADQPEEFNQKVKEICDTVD
# A3G deaminase: inhibitors of human APOBEC3G DNA deaminase | recombinant A3G, ssDNA deamination FAM/TAMRA fluorescence | inhibition, % at 20 µM | hit rate 0.28% among 330,000;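 active means inhibition of at least 40% at 20 µM, with no more than 30% in the related APOBEC3A deaminase screen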
# APOBEC3A confirm: APOBEC3A (human) deaminase inhibition, confirmed. shares compounds with A3A deaminase. recombinant A3A, ssDNA deaminase UDG fluorescence assay. inhibition, % at 20 µM. hit rate 63% among 1,400. AID 493151;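 active means inhibition reaching a set limit, 80% of the first screen's cutoff, at 20 µM in any replicate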
# UDG A3A counter: UDG inhibition in APOBEC3A counter-screen. shares compounds with A3A deaminase. UDG counterscreen, FAM/TAMRA uracil oligo fluorescence. inhibition, % at 20 µM. 1,000 tested, under 10 active. AID 504714; call rule not given here
# A number is an active result; - = inactive; . = no result given. This is a sample that favours compounds with a hit; in the whole collection about 2.9% have one here.
SMILES,PRMT1 FP inh,A3A deaminase,core dimer inh,HCV NS3 hel inh,ABHD5-PLIN5 inh,A3G deaminase,APOBEC3A confirm,UDG A3A counter
CCn1c(SC)nnc1-c1nn(-c2ccccc2)ccc1=O,-,58,-,-,-,-,66,-
O=C(C1CCC1)N1CCN(S(=O)(=O)c2ccc(F)cc2)CC1,-,46,-,.,-,-,-,.
O=C(NNC1CC(=O)N(c2ccccc2)C1=O)c1ccccc1Cl (stereo not drawn),-,-,-,-,-,-,.,.
COc1ccccc1N1CCN(C(=O)c2ccc3c(=O)n4c(nc3c2)CCCCC4)CC1,-,-,.,.,-,-,.,.
Cc1ccc(C(=O)NC(=O)CSc2nncn2C)cc1,-,-,-,-,-,-,.,.
CN(CCc1ccccc1)C(=O)c1ccc(NC(=O)Cc2ccc(NC(=O)C3CCN(C(=O)c4ccccc4)CC3)cc2)cc1,-,.,.,.,-,.,.,.
O=C1NCCCC2c3cc(O)c4ccccc4c3OC12N1CCCCC1 (stereo not drawn),-,-,-,-,.,-,.,.
CCOC(=O)c1[nH]ncc1CN1CCc2ccc(NC(=O)C3CCCO3)cc2C1 (stereo not drawn),-,54,-,-,-,-,-,-
COc1cc(C2CC(=O)N3CN(Cc4ccco4)CSC3=C2C#N)ccc1OCc1ccccc1 (stereo not drawn),-,-,-,-,-,-,.,.
O=C(CC1Nc2ccccc2NC1=O)c1ccccc1 (stereo not drawn),.,-,-,-,.,-,.,.
CCc1c(O)nc(SCC(=O)Nc2ccccc2)n(-c2ccccc2)c1=O,-,-,-,-,-,-,.,.
COc1cc(CC(=O)OCc2cccc([N+](=O)[O-])c2)cc(OC)c1OC,-,-,-,-,-,-,.,.
COc1ccc(SC2=C[C@@]3(O)CC[C@@H](O)[C@@](Sc4ccc(OC)cc4)(C2=O)[C@H]3O)cc1,-,.,.,.,-,.,.,.
CCc1n(CC(O)COCC2CC=CCC2)c2ccccc2[n+]1C (stereo not drawn),-,62,-,-,-,-,70,-
O=C(O)COc1ccc(/C=N/NC(=O)C2CCCN2S(=O)(=O)c2ccc(Cl)cc2)cc1 (stereo not drawn),-,51,-,-,-,-,-,.
COc1ccc(Cl)cc1NC(=O)COC(=O)CCCC1=NS(=O)(=O)c2ccccc2N1,-,-,-,-,-,-,.,.
CC(=O)Nc1ccc(S(=O)(=O)NNC(=O)c2ccc3c(c2)OCO3)cc1,-,-,-,-,-,-,.,.
O=[N+]([O-])c1ccc(C[n+]2cccc3ccccc32)cc1,-,43,-,-,-,-,53,-
NS(=O)(=O)c1ccc(CCNC(=O)CCS(=O)(=O)c2ccc(Br)cc2)cc1,-,46,.,-,-,-,40,.
COC(=O)C1=C(C)N(Cc2ccccc2)C(=NCCCCO)N[C@H]1c1cccc(C(F)(F)F)c1,-,44,.,.,-,-,57,-
COc1ccccc1NC(=O)c1cc[n+](C)cc1,-,86,-,-,-,-,64,-
O=c1[nH]c(COc2ccccc2)nc2ccccc12,-,-,-,-,-,-,.,.
Cc1cc(C)nc(NC(=S)NC(=O)c2ccccc2F)n1,-,-,-,.,-,-,.,.
Cc1cccc(C(=O)N[C@H](C(=O)OCc2cc(=O)n3c(n2)sc2ccccc23)C(C)C)c1,-,43,49,-,-,-,53,-
COc1ccc(-c2nc3ccc(Br)cn3c2Cc2cccc(Cl)c2)cc1OC,-,.,.,.,-,.,.,.
SMILES,PRMT1 FP inh,A3A deaminase,core dimer inh,HCV NS3 hel inh,ABHD5-PLIN5 inh,A3G deaminase,APOBEC3A confirm,UDG A3A counter
CC1(C(=O)NS(=O)(=O)C2CC2)CCCN(C(=O)Cc2ccc(F)cc2)C1 (stereo not drawn),-,.,.,.,-,.,.,.
O=C(NCc1cccnc1)c1cc(C2CCCCN2C(=O)c2ccc(Cl)cc2)on1 (stereo not drawn),-,.,.,.,-,.,.,.
O=C1C=C(O)c2c(O)cc(O)c(O)c2C1=O,47,83,-,.,-,-,76,.
CCN1/C(=C/c2cc[n+](CCCS(=O)(=O)[O-])c3ccccc23)Sc2ccccc21,-,76,-,-,-,-,69,-
O=C(NN=Cc1c(O)ccc2ccccc12)c1ccc2c(c1)OCO2,-,-,.,.,-,-,.,.
COC(=O)Cc1ccc(NC(=O)c2ccc3c(c2)C(=O)N(Cc2ccco2)C3=O)cc1,-,-,-,-,-,-,.,.
O=C(NCCc1ccccc1)c1cc2ncc(Br)cn2n1,-,76,-,-,-,-,44,-
CC[n+]1cccc(-c2nc3ccccc3s2)c1,-,53,-,-,-,-,64,-
CCC(CC)C(=O)N(C)c1c(C)nc2c(OCCC3CCCCC3)cccn12,-,.,.,.,-,.,.,.
Cc1nn(C)c(C)c1NC(=O)CCSc1nc(-c2ccco2)cc(C(F)(F)F)n1,-,-,-,-,-,-,.,.
CC(C)C(NC(=O)COc1ccc2ccccc2c1)C(=O)N/N=C/C=C/c1ccccc1 (stereo not drawn),-,41,-,-,-,-,63,-
Cc1cc(NC(=O)c2ccc(Cl)cc2)no1,-,-,-,-,-,-,.,.
Cc1ccc(NC(=O)c2ccc(Br)o2)cc1S(=O)(=O)N(C)C,-,-,-,-,-,-,.,.
CS(=O)(=O)c1ccc2sc(NC(=O)c3cc4ccccc4o3)nc2c1,-,53,-,-,-,-,-,.
O=C(c1cc2ncc(Br)cn2n1)N1CCN(C(=O)c2ccco2)CC1,.,42,-,-,-,-,34,-
O=c1cc(CCl)nc2sc3ccccc3n12,-,63,-,-,-,-,34,-
CN(Cc1ccccc1)C(=O)c1ccc(NC(=O)C2CCN(C(=O)OC(C)(C)C)CC2)cc1,-,-,.,.,-,-,.,.
O=C(CCNS(=O)(=O)c1ccc2nsnc2c1)N1CCN(c2ccncc2)CC1,-,64,.,.,-,-,-,-
CC[N+](C)(CC)CCC(c1ccccc1)C1CCCCC1 (stereo not drawn),-,48,-,-,-,-,67,-

# High-throughput results (PubChem)
